Values without a mark were called inactive. Activity calls are given as the source filed them.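 Rule for the calls, unless noted: active = inhibition at or above 50% at 10 µM; inactive = inhibition below 50%.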

The target in one assay is Muscarinic acetylcholine receptor M4 (Homo sapiens) (UniProt P08173). The assay is described as follows: M4-linked GIRK flux change, two-sided – cell-based, HEK293 M4/GIRK, thallium flux, BTC-AM, M4 allosteric agonist project, primary screen (AID 625;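 active = fluorescence slope after compound addition differing from the mean of all tested samples at 99.7% confidence, mostly higher but some lower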;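 note: thallium influx through GIRK channels coupled to M4 in HEK293 cells with BTC-AM dye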). The settings on record: at 10 µM, actives lie on both sides. Put shortly: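 Material – HEK293 cells with M4 receptor and GIRK channels · Buffer or medium – pH 7.3 thallium assay buffer · Doses – one dose, 10 µM final · Timing – cells overnight at 37 °C, BTC-AM loading 1 h, reads 2 min total · Measured by – kinetic fluorescence with BTC-AM dye · Controls – carbachol and DMSO controls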
Chain of Muscarinic acetylcholine receptor M4 (Homo sapiens) (P08173 whole entry, looked up): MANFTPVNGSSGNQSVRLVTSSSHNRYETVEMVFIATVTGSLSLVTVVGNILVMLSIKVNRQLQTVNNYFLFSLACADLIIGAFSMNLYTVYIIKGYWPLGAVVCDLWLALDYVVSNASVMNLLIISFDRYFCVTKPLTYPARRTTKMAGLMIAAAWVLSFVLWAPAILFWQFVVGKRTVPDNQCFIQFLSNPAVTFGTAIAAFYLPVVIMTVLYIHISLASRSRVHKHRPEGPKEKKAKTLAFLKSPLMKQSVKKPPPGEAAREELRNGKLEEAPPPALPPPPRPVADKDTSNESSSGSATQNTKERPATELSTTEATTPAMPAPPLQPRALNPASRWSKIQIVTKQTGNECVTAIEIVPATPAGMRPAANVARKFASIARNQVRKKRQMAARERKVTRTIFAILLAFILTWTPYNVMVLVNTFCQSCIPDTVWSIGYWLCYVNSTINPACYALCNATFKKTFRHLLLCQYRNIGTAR
Regarding `Cc1ccc(NC(=O)c2cc(N3CCOCC3)nc3ccccc23)cc1`, the fluorescence slope is 0.00495.

For the molecule `COc1ccc(-c2nc3n(n2)C(=O)CC(c2ccco2)S3)cc1` (configuration not stated), the fluorescence slope is 0.00655.

As to `COC(=O)c1c(-n2cnnn2)sc(C)c1C`, the fluorescence slope was 0.00518. `Cc1cccn2c(=O)c(/C=C(\C#N)S(=O)(=O)c3ccccc3)c(N3CCN(C)CC3)nc12`: the fluorescence slope was 0.00316. Take `O=C(CSc1nc2ccccc2s1)Nn1cnnc1`: the fluorescence slope was 0.00557. Consider `CCc1[nH]c(=O)c(C#N)c2c1CCCC2`, for which the fluorescence slope is 0.00393.

System in a further assay: not listed separately
The assay is described as follows: inhibitors of larval lipid processing in zebrafish, primary screen, whole organism, PED6 fluorescence, gall bladder and intestine (AID 686;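 active = a full or partial loss of lipid-probe fluorescence in the fish gall bladder, intestine or both, judged by eye; inactive = no fluorescence loss, or compound toxic to the fish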;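 note: larvae 5 to 7 days old with five fish per well; signal comes from phospholipase A2 cleavage of quenched PED6 carried via bile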). The settings on record: Zebrafish larvae PED6 lipid processing, fluorescence scoring; screened at 20 µM (by protocol). Put shortly: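 system = live zebrafish larvae aged 5-7 days, whole organism | probe or stimulus = ingested quenched lipid PED6 at 100 nM | doses = 20 µM single dose | timing = overnight exposure | detection = fluorescence microscopy with visual scoring of gall bladder and intestine | read-out = visual per-well fluorescence inhibition score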
As to `Cc1ccc(NC(=O)c2cc(N3CCOCC3)nc3ccccc23)cc1`, the call was inactive. Still for that read-out and setting: the entry for `COc1ccc(-c2nc3n(n2)C(=O)CC(c2ccco2)S3)cc1` (configuration not stated) is “inactive”.

On to `COC(=O)c1c(-n2cnnn2)sc(C)c1C`, for which the outcome was inactive. For the molecule `Cc1cccn2c(=O)c(/C=C(\C#N)S(=O)(=O)c3ccccc3)c(N3CCN(C)CC3)nc12`, the molecule was called inactive.

On to `O=C(CSc1nc2ccccc2s1)Nn1cnnc1`, for which the molecule was called inactive. The same measure, in the same setting: the entry for `CCc1[nH]c(=O)c(C#N)c2c1CCCC2` is “inactive”.

System in a further assay: not listed separately
The assay is described as follows: loss of swimming-algae plug formation – whole organism, Chlamydomonas reinhardtii, WT vs cilia-less mutant, absorbance, 96-well, primary screen (AID 463189;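 active = inhibition at or above 50% relative to wild type and mutant plate controls; inactive = inhibition below 50%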;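 note: 0% = wild type cc124 cells in DMSO and 100% = ciliumless bld1 mutant cells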). To be noted: Chlamydomonas reinhardtii gravitaxis, OD600 absorbance, 2 days; at 10 µM; stronger effect = higher value.
For orientation: inhibition means the change of the read-out against control, counted positive when it falls. In the case of `Cc1ccc(NC(=O)c2cc(N3CCOCC3)nc3ccccc23)cc1`, the inhibition was 19%.

Take `COc1ccc(-c2nc3n(n2)C(=O)CC(c2ccco2)S3)cc1` (configuration not stated): the inhibition was -9.22%.

For `COC(=O)c1c(-n2cnnn2)sc(C)c1C`, the inhibition is -6.11%. On the same count and under the same terms, the figure for `Cc1cccn2c(=O)c(/C=C(\C#N)S(=O)(=O)c3ccccc3)c(N3CCN(C)CC3)nc12` is 1.87%.

Consider `O=C(CSc1nc2ccccc2s1)Nn1cnnc1`, for which the inhibition was 17.1%. In the case of `CCc1[nH]c(=O)c(C#N)c2c1CCCC2`, the inhibition was 26.8%.

System in the next assay: not listed separately
The assay is described as follows: blockers of RIG-like receptor reporter activation – cell-based, Sendai virus stimulus, luciferase, 10K MLSCN set, TLR/RLR signaling modifier project, primary screen (AID 602276).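 Note: firefly luciferase from ISG56 promoter only with Renilla not read in this screen; 0% = Sendai virus plus DMSO and 100% = medium plus DMSO without virus.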 The settings on record: HEK293 RL24 IRF3 luciferase reporter, at 10 µM, stronger effect = higher value. (In general: Reporter assays use an easily measured gene product as a stand-in for the process of interest.)
Consider `COc1ccc(N(CC(=O)Nc2cc(C)ccc2C)S(=O)(=O)c2c(C)nn(C)c2C)cc1`, for which the inhibition is -2.9%. `Cc1nnc(NC(=O)CSc2cn(CCNC(=O)c3ccccc3)c3ccccc23)s1`: the inhibition is -1.29%. Still for that read-out and setting: as for `CC1(C)CC(=O)C(C(=O)CCCCC(=O)C2C(=O)CC(C)(C)CC2=O)C(=O)C1`, the figure is -6.03%. Still for that read-out and setting: the figure for `O=C(CN(c1ccc(F)cc1)S(=O)(=O)c1ccc2c(c1)OCCO2)Nc1ccc2c(c1)OCO2` is 16.4%; for `CCOC(=O)N1CCN(C(=O)CSc2nnc(-c3cccc(Cl)c3)o2)CC1` it is 0.178%. On the same count and under the same terms, as for `O=c1oc2c3c4c(cc2s1)CCCN4CCC3`, the figure is 7.3%; as for `CCOC(=O)N1CCN(C(=O)CSc2cc(C)nc3c(-c4ccccc4OC)c(C)nn23)CC1`, -11.1%; as for `Cc1ccc(-c2noc(-c3ccccc3C(=O)NCC3CCCO3)n2)cc1` (configuration not stated), -20%. With `CCS(=O)(=O)N1CCCC(C(=O)NCc2cccc(OC)c2)C1` (configuration not stated), the inhibition was -3.96%. On the same count and under the same terms, as for `CC1=C(C(=O)OC2CCCCCC2)C(c2ccc(C)o2)C2=C(CCCC2=O)N1` (configuration not stated), the figure is -8.61%. The same measure, in the same setting: as for `CC(=O)N1CCN(C(=O)COc2ccc(Br)cc2)CC1`, the figure is 5.88%; as for `Cc1ccc(NC(=O)CSc2nnc(-c3ccccn3)n2C)cc1`, 0.794%; as for `Nn1c(SCC(=O)NC2CCCCC2)nnc1C1CC1`, 4.49%. In the case of `O=C(NC1CCCc2ccccc21)c1ccc(CNc2c(N3CCOCC3)c(=O)c2=O)cc1` (configuration not stated), the inhibition was 12.8%. For the molecule `Nc1nc(-n2cnnc2)nn1-c1ccccc1`, the inhibition was 4.93%. On to `Cc1cccc(-n2ncc3c(NCc4cccnc4)ncnc32)c1`, for which the inhibition is -49.1%.

`CCCn1c(O)c(CN2CCCC(C)C2)c(C)c(C#N)c1=O` (configuration not stated): the inhibition is 13.3%. In the case of `C=CCn1c(SCn2nnc3ccccc3c2=O)nnc1-c1ccc(Br)cc1`, the inhibition was -1.43%. As for `Cc1cc(NS(=O)(=O)Cc2ccccc2)cc(C)c1OCC(=O)N1CCOCC1`, the inhibition is 14.5%. As to `O=S(=O)(NC1CCCC1)c1ccccc1Cl`, the inhibition is 7.42%. As for `CCOC(=O)c1[nH]c2ccccc2c1NC(=O)C(CC)CC`, the inhibition is 12.4%. With `O=C(C1CCN(C2CC(=O)N(c3ccc(F)cc3)C2=O)CC1)N1CCOCC1` (configuration not stated), the inhibition was 7.33%. On to `Cc1cc(C(=O)Nc2cccnc2)no1`, for which the inhibition was -17%. `Cc1occc1C(=O)Nc1nnc(C2CCCCC2)s1`: the inhibition is -0.797%. `Cc1cccc(CCNC(=O)CCc2nc(-c3ccccc3F)no2)c1`: the inhibition was -0.595%. Same read-out and setting: the figure for `CCOC(=O)N1CCC(NC(=O)Cn2ncc3c4ccccc4n(C)c3c2=O)CC1` is 14.9%; for `CCCn1c(-c2ccc(F)cc2)cnc1SCC(=O)O` it is 16.2%.

With `CC1CCN(C(=O)CSc2nnc(-c3ccc(S(=O)(=O)N4CCOCC4)cc3)n2C)CC1`, the inhibition is 3.11%. Take `Cc1cc(=O)n2nc(N3CCCC(C(=O)N4CCc5ccccc54)C3)sc2n1` (configuration not stated): the inhibition was 18.4%. Consider `CCOC(=O)c1ccc(NC(=O)CSc2n[nH]c(-c3ccncc3)n2)cc1`, for which the inhibition is -5.95%. As to `CCOC(=O)N1CCC(c2cc(=O)n3[nH]cc(C(=O)OC)c3n2)CC1`, the inhibition was 16.5%. As to `COc1ccc(C(=O)CSc2nnc(C3CCCCC3)n2N)c(OC)c1`, the inhibition is 10.3%. As for `Cc1ccc(C)c(NC(=O)c2ccc3c(c2)N(Cc2ccc(F)cc2)C(=O)CS3=O)c1` (configuration not stated), the inhibition was 4.49%.

Regarding `COc1cc(C2CC(=O)NC3=C2C(=O)CC(C)(C)C3)ccc1O` (configuration not stated), the inhibition is 1.82%.

For the origin of these results see PubChem BioAssay.
